According to ChEMBL document CHEMBL1142792, “Structure-activity relationship studies of salubrinal lead to its active biotinylated derivative” (Bioorg Med Chem Lett, 2005):

Legend:
Assay type in all cases: functional, cell-based; call rule not given here
PC-12 [1] = test: Cytoprotective activity on rat tunicamycin treated rat pheochromocytoma cell line PC12 from apoptosis induced by Endoplasmic reticulum stress; TX=Toxic
Summary of the method: (§1)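 PC12 cells exposed to tunicamycin (ER-stress inducer) together with graded compound doses for 37 h; viability read as cellular ATP content. Positive control: zVAD.fmk 100 µM. EC50 taken as concentration giving half-maximal rescue from cell death relative to the Tm-only control.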

PC-12 [2] = test: Cytoprotective activity on rat tunicamycin treated rat pheochromocytoma cell line PC12 from apoptosis induced by Endoplasmic reticulum stress; summary of the method: as §1
PC-12 [3] = test: Cytoprotective activity on rat tunicamycin treated rat pheochromocytoma cell line PC12 from apoptosis induced by Endoplasmic reticulum stress; NA = Not active upto 100 uM; summary of the method: as §1

Structure (SMILES)	EC50 (PC-12 [2]) [µM]	further results
O=C(/C=C/c1ccccc1)NNC(=S)Nc1ccccn1	–	EC50 (PC-12 [1]): Toxic
O=C(CCc1ccccc1)NC(NC(=S)Nc1ccccn1)C(Cl)(Cl)Cl (stereo unspecified)	33	–
O=C(/C=C/c1ccccc1C(F)(F)F)NC(/N=C(\S)Nc1ccccn1)C(Cl)(Cl)Cl (stereo unspecified)	38	–
O=C(/C=C/c1ccccc1Cl)NC(NC(=S)Nc1ccccn1)C(Cl)(Cl)Cl (stereo unspecified)	40	–
O=C(/C=C/c1ccccc1)NC(CO)/N=C(\S)Nc1ccccn1 (stereo unspecified)	–	EC50 (PC-12 [3]): Not Active
CCCC/N=C(\S)NC(NC(=O)/C=C/c1ccccc1)C(Cl)(Cl)Cl (stereo unspecified)	24	–
CCOC(=O)C(/N=C(\S)Nc1ccccn1)NC(=O)/C=C/c1ccccc1 (stereo unspecified)	–	EC50 (PC-12 [3]): Not Active
CCCCOc1ccc(/C=C/C(=O)NC(/N=C(\S)Nc2ccccn2)C(Cl)(Cl)Cl)cc1 (stereo unspecified)	–	EC50 (PC-12 [3]): Not Active
CC(C)=CC(=O)NC(/N=C(\S)Nc1ccccn1)C(Cl)(Cl)Cl (stereo unspecified)	–	EC50 (PC-12 [3]): Not Active
O=C(/C=C/c1ccccc1)NC(NC(=S)NC(=O)c1ccccc1)C(Cl)(Cl)Cl (stereo unspecified)	> 100	–
O=C(NC(NC(=S)Nc1ccccn1)C(Cl)(Cl)Cl)c1ccccc1 (stereo unspecified)	–	EC50 (PC-12 [3]): Not Active
O=C(/C=C/c1ccc([N+](=O)[O-])cc1)NC(/N=C(\S)Nc1ccccn1)C(Cl)(Cl)Cl (stereo unspecified)	28	–
Nc1ccc(/C=C/C(=O)NC(/N=C(\S)Nc2ccccn2)C(Cl)(Cl)Cl)cc1 (stereo unspecified)	56	–
O=C(/C=C/c1ccccc1)NCCNC(=S)Nc1ccccn1	–	EC50 (PC-12 [1]): Toxic
O=C(/C=C/c1ccc(F)cc1F)NC(/N=C(\S)Nc1ccccn1)C(Cl)(Cl)Cl (stereo unspecified)	72	–
O=C(/C=C/c1ccccc1)NC(/N=C(\S)Nc1ccccn1)C(F)(F)F (stereo unspecified)	–	EC50 (PC-12 [1]): Toxic
O=C(/C=C/c1cccs1)NC(NC(=S)Nc1ccccn1)C(Cl)(Cl)Cl (stereo unspecified)	41	–
O=C(/C=C/C1CCCCC1)NC(NC(=S)Nc1ccccn1)C(Cl)(Cl)Cl (stereo unspecified)	29	–
O=C(/C=C/c1cccnc1)NC(NC(=S)Nc1ccccn1)C(Cl)(Cl)Cl (stereo unspecified)	30	–
O=C(/C=C/c1ccccc1)NC(NC(=S)Nc1ccccn1)C(Cl)(Cl)Cl (stereo unspecified)	40	–
O=C(/C=C/c1ccccc1)NC(NC(=S)Nc1cnc2ccccc2c1)C(Cl)(Cl)Cl (stereo unspecified)	–	EC50 (PC-12 [3]): Not Active
O=C(/C=C/c1ccccc1)NC(NC(=S)Nc1ccccn1)C(Cl)Cl (stereo unspecified)	75	–
O=C(/C=C/c1ccc(Br)cc1)NC(NC(=S)Nc1ccccn1)C(Cl)(Cl)Cl (stereo unspecified)	50	–
O=C(/C=C/c1ccccc1)NC(NC(=S)Nc1ccccn1)C(Br)(Br)Br (stereo unspecified)	51	–
O=C(/C=C/c1ccccc1)NC1CSC(Nc2ccccn2)=N1 (stereo unspecified)	–	EC50 (PC-12 [3]): Not Active
O=C(/C=C/c1ccccc1)NC(NC(=S)Nc1cccc2cccnc12)C(Cl)(Cl)Cl (stereo unspecified) [SALUBRINAL]	15	–
